Measured values: ChEMBL document CHEMBL4184298, “Development of Potent Inhibitors of Receptor Tyrosine Kinases by Ligand-Based Drug Design and Target-Biased Phenotypic Screening” (J Med Chem, 2018)
The source made the active and inactive calls. The calls are words filed in the database; no cut-off is given here.

Key:
Mus musculus = species on record: Mus musculus; assay: Antiproliferative activity against mouse AXL-positive Breast cancer cells after 5 days by PrestoBlue assay; type: functional
Summary of the method: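 Cell proliferation: AXL+ cells were exposed to 8-point half-log dilutions (0.03–100 μM). Viability was read with PrestoBlue reagent on day 5.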

[1] = biological target: RAC-alpha serine/threonine-protein kinase (Homo sapiens, UniProt P31749); assay: Inhibition of AKT (unknown origin) using poly [Glu, Try] 4:1 as substrate in presence of [gamma-33P]ATP
Summary of the method: (§1)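 Radiometric assay on recombinant kinase: ³³P incorporation into the kinase substrate was measured and activity was expressed relative to a DMSO control.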

[2] = biological target: Serine/threonine-protein kinase mTOR (Homo sapiens, UniProt P42345); assay: Inhibition of wild-type human partial length MTOR (L1382 to W2549 residues) expressed in mammalian expression system using poly [Glu, Try] 4:1 as substrate in presence of [gamma-33P]ATP; summary of the method: as §1
[3] = biological target: Proto-oncogene tyrosine-protein kinase Src (Homo sapiens, UniProt P12931); assay: Inhibition of wild-type human partial length SRC (L240 to L536 residues) expressed in bacterial expression system using poly [Glu, Try] 4:1 as substrate in presence of [gamma-33P]ATP
[4] = biological target: Hepatocyte growth factor receptor (Homo sapiens, UniProt P08581); assay: Inhibition of wild-type human partial length MET (D1010 to S1367 residues) expressed in bacterial expression system using poly [Glu, Try] 4:1 as substrate in presence of [gamma-33P]ATP; summary of the method: as §1
Aurora kinase A = biological target: T1, Aurora kinase A (Homo sapiens, UniProt O14965); assay: Inhibition of human partial length Aurora A (E122 to K401 residues) expressed in mammalian expression system using poly [Glu, Try] 4:1 as substrate in presence of [gamma-33P]ATP; summary of the method: as §1
T1 sequence (O14965 whole entry): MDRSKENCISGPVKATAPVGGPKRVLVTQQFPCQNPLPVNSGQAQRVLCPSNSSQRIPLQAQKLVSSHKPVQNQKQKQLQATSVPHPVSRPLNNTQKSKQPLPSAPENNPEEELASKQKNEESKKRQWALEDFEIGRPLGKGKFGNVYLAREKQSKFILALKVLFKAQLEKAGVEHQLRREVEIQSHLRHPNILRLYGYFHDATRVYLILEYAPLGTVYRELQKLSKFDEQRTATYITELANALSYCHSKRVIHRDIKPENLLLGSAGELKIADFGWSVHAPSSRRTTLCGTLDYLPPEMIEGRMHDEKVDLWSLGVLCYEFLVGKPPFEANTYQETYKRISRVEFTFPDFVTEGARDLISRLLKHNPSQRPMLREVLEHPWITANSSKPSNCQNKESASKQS

[5] = biological target: Mast/stem cell growth factor receptor Kit (Homo sapiens, UniProt P10721); assay: Inhibition of wild-type human partial length KIT (I571 to D952 residues) expressed in bacterial expression system using poly [Glu, Try] 4:1 as substrate in presence of [gamma-33P]ATP; summary of the method: as §1
[6] = biological target: Vascular endothelial growth factor receptor 2 (Homo sapiens, UniProt P35968); assay: Inhibition of wild-type human partial length VEGFR2 (R787 to P1253 residues) expressed in mammalian expression system using poly [Glu, Try] 4:1 as substrate in presence of [gamma-33P]ATP
[7] = biological target: T2, Tyrosine-protein kinase receptor TYRO3 (Homo sapiens, UniProt Q06418); assay: Inhibition of wild-type human partial length TYRO3 (S497 to T814 residues) expressed in bacterial expression system using poly [Glu, Try] 4:1 as substrate in presence of [gamma-33P]ATP; summary of the method: as §1
T2 sequence (Q06418 whole entry): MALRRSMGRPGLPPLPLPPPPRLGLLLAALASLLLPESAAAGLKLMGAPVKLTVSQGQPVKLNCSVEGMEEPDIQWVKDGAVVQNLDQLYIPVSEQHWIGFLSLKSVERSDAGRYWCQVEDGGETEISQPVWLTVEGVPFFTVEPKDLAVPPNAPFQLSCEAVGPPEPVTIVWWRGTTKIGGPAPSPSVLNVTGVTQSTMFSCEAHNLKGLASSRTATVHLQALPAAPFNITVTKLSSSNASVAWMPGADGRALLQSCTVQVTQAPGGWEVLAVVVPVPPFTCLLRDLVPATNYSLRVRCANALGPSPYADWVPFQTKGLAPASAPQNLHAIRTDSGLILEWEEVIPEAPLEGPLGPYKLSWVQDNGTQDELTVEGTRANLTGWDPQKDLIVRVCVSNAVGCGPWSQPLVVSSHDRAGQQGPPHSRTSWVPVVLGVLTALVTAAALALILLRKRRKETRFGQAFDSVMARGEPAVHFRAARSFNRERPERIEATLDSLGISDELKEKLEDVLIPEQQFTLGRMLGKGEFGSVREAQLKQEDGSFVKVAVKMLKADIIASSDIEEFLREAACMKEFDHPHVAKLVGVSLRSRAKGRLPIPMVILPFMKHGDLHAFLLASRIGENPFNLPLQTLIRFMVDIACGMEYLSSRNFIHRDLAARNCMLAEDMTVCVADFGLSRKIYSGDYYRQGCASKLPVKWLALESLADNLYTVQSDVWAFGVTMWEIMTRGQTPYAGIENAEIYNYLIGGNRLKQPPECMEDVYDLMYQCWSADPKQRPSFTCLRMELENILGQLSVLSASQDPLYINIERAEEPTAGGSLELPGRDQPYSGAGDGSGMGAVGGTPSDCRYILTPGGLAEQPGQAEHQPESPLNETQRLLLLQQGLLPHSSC

Sequence of RAC-alpha serine/threonine-protein kinase (P31749 whole entry): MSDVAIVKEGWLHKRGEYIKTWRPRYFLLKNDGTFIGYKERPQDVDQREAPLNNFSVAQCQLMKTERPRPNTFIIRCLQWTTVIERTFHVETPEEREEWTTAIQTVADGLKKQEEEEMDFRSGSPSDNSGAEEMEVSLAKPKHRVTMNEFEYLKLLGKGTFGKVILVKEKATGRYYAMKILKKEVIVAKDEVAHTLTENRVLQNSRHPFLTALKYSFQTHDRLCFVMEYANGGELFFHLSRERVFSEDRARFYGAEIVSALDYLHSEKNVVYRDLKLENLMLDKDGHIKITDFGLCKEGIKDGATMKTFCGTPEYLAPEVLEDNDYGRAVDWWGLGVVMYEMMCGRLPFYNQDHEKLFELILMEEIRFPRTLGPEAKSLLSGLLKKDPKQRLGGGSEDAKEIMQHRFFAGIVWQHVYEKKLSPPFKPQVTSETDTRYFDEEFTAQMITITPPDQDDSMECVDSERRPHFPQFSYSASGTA
Sequence of Hepatocyte growth factor receptor (P08581 whole entry, the tested form may be a part): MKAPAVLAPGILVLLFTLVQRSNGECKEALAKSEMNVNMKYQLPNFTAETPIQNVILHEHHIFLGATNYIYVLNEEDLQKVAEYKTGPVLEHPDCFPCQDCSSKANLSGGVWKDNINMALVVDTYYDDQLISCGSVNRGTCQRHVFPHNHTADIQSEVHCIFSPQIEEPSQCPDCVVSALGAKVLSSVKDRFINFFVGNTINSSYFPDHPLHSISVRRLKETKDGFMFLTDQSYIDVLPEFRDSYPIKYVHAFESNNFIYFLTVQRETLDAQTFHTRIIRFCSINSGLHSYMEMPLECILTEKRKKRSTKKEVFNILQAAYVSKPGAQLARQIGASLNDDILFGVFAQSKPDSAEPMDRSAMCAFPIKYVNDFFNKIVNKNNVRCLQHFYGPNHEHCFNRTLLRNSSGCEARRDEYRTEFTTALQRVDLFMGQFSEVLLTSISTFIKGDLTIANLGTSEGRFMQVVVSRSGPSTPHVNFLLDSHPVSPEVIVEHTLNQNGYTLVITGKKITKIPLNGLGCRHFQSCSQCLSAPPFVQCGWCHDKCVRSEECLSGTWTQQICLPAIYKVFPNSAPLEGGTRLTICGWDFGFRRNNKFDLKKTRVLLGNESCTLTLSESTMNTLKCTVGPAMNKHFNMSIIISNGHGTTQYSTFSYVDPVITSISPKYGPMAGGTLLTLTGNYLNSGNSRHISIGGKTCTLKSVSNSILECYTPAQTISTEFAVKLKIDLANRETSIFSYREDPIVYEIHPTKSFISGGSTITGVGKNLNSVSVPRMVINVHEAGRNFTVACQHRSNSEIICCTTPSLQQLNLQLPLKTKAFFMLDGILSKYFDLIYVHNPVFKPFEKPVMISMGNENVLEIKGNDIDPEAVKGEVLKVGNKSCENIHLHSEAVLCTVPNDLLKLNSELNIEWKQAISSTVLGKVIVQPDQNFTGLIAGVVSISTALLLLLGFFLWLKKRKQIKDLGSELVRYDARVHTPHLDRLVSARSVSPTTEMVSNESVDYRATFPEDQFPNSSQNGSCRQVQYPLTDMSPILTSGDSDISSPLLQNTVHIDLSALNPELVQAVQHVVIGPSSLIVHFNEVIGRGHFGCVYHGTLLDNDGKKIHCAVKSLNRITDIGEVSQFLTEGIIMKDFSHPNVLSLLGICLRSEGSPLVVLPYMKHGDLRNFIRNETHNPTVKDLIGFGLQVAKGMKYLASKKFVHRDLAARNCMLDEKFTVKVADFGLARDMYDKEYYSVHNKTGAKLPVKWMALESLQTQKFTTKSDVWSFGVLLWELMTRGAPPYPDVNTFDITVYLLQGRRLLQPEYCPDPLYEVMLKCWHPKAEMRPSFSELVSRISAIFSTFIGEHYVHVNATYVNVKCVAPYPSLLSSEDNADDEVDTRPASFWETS
Sequence of Vascular endothelial growth factor receptor 2 (P35968 whole entry, the tested form may be a part): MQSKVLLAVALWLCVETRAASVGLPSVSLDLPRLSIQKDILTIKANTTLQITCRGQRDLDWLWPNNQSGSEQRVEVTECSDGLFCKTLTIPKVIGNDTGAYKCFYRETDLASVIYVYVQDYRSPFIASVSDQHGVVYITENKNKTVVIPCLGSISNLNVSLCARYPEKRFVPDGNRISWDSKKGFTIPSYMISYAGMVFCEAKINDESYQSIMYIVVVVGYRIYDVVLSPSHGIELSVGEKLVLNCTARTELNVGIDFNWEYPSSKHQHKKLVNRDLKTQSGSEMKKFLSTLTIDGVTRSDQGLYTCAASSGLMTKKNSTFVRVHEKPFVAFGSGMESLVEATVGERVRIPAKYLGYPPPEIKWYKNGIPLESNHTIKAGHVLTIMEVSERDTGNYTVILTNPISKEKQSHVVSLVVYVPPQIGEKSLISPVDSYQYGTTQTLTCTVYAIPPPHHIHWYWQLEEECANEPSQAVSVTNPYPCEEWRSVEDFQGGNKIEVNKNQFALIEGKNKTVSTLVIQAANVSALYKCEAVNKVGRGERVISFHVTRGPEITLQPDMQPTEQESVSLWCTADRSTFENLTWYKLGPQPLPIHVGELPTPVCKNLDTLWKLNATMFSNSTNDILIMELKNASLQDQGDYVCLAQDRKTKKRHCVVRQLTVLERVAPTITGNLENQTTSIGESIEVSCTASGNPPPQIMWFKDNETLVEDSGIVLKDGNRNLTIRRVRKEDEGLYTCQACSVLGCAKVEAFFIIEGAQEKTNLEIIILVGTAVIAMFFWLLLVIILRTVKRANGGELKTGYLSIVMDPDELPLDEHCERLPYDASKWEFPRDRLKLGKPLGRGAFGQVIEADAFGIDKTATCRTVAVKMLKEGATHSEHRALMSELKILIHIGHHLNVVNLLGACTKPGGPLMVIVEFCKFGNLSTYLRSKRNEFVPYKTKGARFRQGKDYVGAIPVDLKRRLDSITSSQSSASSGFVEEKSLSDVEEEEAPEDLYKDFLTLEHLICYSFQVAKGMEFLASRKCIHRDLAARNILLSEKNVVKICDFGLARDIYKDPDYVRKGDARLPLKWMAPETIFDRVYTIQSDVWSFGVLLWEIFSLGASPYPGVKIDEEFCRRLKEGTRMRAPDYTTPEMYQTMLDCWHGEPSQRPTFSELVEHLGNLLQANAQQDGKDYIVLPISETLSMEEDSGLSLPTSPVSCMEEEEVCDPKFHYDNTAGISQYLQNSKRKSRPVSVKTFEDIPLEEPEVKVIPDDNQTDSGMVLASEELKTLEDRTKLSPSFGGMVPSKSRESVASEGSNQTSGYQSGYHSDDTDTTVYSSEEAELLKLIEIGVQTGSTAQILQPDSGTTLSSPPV
Sequence of Proto-oncogene tyrosine-protein kinase Src (P12931 2-536 limits assumed): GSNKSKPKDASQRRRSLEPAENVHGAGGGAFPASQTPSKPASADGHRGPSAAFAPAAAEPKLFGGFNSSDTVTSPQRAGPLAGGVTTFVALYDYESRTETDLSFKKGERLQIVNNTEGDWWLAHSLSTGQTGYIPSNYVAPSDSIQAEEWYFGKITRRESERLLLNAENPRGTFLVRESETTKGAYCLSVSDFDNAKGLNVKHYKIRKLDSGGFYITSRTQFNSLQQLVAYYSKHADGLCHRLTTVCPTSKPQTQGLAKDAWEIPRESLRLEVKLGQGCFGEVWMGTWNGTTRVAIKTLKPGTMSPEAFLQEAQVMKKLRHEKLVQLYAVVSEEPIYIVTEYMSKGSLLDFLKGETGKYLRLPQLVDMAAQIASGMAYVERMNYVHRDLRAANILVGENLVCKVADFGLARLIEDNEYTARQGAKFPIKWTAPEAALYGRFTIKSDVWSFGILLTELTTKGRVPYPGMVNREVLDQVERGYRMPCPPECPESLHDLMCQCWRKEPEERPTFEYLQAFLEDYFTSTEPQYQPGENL
Sequence of Mast/stem cell growth factor receptor Kit (P10721 whole entry, the tested form may be a part): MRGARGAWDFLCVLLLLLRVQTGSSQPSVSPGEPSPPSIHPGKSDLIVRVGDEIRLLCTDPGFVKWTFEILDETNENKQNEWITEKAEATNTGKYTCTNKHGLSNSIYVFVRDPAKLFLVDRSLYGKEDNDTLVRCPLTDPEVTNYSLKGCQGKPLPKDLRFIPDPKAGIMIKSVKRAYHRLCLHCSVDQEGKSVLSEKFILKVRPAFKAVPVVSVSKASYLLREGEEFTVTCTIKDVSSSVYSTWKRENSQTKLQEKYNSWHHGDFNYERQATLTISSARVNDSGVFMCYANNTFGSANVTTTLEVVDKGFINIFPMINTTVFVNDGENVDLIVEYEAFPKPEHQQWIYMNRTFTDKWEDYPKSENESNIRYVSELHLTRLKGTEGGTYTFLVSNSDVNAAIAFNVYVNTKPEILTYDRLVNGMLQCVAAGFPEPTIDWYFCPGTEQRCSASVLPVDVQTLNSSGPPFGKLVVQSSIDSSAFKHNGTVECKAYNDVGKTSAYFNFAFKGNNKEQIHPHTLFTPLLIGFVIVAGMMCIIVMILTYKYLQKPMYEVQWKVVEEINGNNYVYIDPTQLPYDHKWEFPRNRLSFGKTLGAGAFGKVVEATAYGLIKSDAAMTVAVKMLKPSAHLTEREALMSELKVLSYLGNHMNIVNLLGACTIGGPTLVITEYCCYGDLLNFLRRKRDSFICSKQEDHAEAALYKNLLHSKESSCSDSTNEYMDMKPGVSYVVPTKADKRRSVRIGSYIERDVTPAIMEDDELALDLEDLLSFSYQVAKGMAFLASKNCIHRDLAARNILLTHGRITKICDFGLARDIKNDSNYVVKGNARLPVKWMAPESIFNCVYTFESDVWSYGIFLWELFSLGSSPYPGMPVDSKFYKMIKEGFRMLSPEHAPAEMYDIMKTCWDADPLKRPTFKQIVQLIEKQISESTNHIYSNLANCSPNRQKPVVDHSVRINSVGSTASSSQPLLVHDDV

Row | SMILES | Activity (Mus musculus) | also measured
1 | CNc1ncc2c(-c3ccc(N4CCNCC4)nc3)nn(Cc3cn(C4CCCC4O)nn3)c2n1 (stereo unspecified) | inactive | –
2 | CNc1ncc2c(-c3ccc(N4CCNCC4)nc3)nn(Cc3cn(-c4ccc(Cl)cc4)nn3)c2n1 | inactive | –
3 | CNc1ccc(-c2nn(Cc3cn(Cc4ccccc4)nn3)c3nc(NC)ncc23)cn1 | inactive | –
4 | CNc1ncc2c(-c3ccc(N4CCNCC4)nc3)nn(Cc3cn(-c4ccc(OC)cc4)nn3)c2n1 | inactive | –
5 | CNc1ncc2c(-c3cnc4[nH]ccc4c3)nn(Cc3cn(Cc4ccccc4)nn3)c2n1 | inactive | –
6 | CNc1ncc2c(-c3ccc(N4CCNCC4)nc3)nn(Cc3cn(-c4ccccc4)nn3)c2n1 | inactive | –
7 | CNc1ncc2c(-c3ccc(N4CCNCC4)nc3)nn(Cc3cn(Cc4ccccc4)nn3)c2n1 | Active | IC50 [1]: > 10 µM; IC50 [2]: > 10 µM; IC50 [3]: 1000 nM; IC50 [4]: > 10 µM; IC50 (Aurora kinase A): 1800 nM; IC50 [5]: > 10 µM; IC50 [6]: > 10 µM; IC50 [7]: > 10 µM
8 | CNc1ncc2c(-c3ccc(N4CCNCC4)nc3)nn(Cc3cn(C4CCCCC4O)nn3)c2n1 (stereo unspecified) | inactive | –
